Data: ChEMBL document CHEMBL1765048 (J Med Chem, 2011)
The source made the active and inactive calls. The rule behind the calls is not given here.

Assays:
[1] = biological target: T1, D(3) dopamine receptor (Homo sapiens, UniProt P35462); assay: Displacement of [3H]spiperone from wild type human dopamine D3 receptor expressed in HEK293 cells after 60 mins; type: cell-based
How it was run: (§1)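 Membranes from HEK293 cells transiently transfected with wild-type or mutant D3 were harvested at 48 h. KD and Bmax were set by [3H]spiperone saturation. Competition at 20-200 μg/mL protein for 1 h at 37 °C, ended by filtration on PEI-soaked GF/B filters, then scintillation counting. Ki by Cheng-Prusoff as mean ± SEM of 3-12 experiments in triplicate.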

[2] = organism: Homo sapiens; assay: Selectivity ratio of Ki for human dopamine D3 receptor V2.61F mutant to Ki for wild type human dopamine D3 receptor
[3] = biological target: D(3) dopamine receptor (Homo sapiens, UniProt P35462, V87F); assay: Displacement of [3H]spiperone from human dopamine D3 receptor V2.61F mutant expressed in HEK293 cells after 60 mins; type: cell-based; how it was run: as §1
Sequence of D(3) dopamine receptor (Homo sapiens, UniProt P35462, V87F) (P35462 as listed by the source V87F): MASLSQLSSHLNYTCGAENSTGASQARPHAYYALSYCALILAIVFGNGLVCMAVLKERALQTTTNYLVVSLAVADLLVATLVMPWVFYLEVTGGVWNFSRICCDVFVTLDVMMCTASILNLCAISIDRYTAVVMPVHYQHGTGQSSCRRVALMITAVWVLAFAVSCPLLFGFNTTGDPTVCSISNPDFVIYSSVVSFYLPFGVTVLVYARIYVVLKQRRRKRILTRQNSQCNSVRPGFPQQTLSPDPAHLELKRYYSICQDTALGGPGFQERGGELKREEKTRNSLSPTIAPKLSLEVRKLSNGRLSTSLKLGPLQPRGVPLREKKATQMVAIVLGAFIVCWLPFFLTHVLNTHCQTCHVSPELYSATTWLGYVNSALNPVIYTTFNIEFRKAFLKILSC

[4] = biological target: T2, D(2) dopamine receptor (Homo sapiens, UniProt P14416); assay: Displacement of [3H]spiperone from human dopamine D2short receptor expressed in CHO cells after 60 mins; type: cell-based
T2 sequence (P14416 whole entry): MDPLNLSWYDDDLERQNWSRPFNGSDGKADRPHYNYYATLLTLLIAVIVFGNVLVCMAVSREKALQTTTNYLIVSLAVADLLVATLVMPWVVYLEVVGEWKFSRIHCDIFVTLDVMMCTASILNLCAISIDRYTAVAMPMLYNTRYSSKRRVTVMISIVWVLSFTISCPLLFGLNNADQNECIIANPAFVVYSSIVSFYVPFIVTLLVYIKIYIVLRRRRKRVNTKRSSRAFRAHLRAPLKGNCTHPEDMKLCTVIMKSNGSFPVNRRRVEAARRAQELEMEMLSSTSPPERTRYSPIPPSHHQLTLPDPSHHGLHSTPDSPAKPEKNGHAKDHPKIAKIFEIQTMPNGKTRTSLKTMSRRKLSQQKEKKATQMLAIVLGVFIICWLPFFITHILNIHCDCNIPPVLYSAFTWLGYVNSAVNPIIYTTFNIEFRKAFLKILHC
How it was run: (§2)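 Incubated 60 min at 37 °C in sodium-free buffer: 50 mM Tris-HCl, 1 mM EDTA, 5 mM MgCl2, 0.1 mM DTT, bacitracin, trypsin inhibitor, pH 7.4. Ki by Cheng-Prusoff; 3-9 experiments in triplicate.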

[5] = biological target: T2, D(2) dopamine receptor; assay: Displacement of [3H]spiperone from human dopamine D2long receptor expressed in CHO cells after 60 mins; type: cell-based; how it was run: as §2
[6] = biological target: T1, D(3) dopamine receptor; assay: Displacement of [3H]spiperone from human dopamine D3 receptor expressed in CHO cells after 60 mins; type: cell-based; how it was run: as §2
[7] = Displacement of [3H]prazosin from adrenergic alpha1 receptor in porcine cerebral cortex after 60 mins; type: tissue-based, Sus scrofa
[8] = biological target: D(1A) dopamine receptor (Sus scrofa, UniProt P50130); assay: Displacement of [3H]SCH23390 from dopamine D1 receptor in porcine cerebral cortex after 60 mins; type: tissue-based
Sequence of D(1A) dopamine receptor (P50130 whole entry): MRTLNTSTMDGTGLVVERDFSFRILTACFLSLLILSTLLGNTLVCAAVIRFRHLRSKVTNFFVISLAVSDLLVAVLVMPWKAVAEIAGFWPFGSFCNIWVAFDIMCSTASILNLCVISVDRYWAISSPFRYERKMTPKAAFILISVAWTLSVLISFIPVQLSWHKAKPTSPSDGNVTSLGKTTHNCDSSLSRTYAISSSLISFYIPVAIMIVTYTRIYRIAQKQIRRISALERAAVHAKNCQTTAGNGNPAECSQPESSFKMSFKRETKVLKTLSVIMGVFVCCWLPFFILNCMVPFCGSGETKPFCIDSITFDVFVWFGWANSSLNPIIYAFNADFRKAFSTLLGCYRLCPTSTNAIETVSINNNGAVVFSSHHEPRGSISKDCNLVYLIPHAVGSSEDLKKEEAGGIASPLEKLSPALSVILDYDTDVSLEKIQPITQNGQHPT

[9] = biological target: T3, D(4) dopamine receptor (Homo sapiens, UniProt P21917); assay: Displacement of [3H]spiperone from human dopamine D4.4 receptor expressed in CHO cells after 60 mins; type: cell-based; how it was run: as §2
T3 sequence (P21917 whole entry): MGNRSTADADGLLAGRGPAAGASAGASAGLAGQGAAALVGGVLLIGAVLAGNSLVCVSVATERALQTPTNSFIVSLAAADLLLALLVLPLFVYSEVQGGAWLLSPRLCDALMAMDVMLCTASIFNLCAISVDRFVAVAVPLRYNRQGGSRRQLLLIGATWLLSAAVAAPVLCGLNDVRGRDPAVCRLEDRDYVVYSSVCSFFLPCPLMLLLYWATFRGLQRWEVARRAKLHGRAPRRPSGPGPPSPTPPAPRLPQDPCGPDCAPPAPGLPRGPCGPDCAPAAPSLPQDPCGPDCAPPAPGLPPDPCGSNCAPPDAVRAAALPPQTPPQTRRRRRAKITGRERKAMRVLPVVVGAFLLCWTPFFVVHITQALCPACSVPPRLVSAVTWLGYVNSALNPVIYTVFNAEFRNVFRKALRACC

[10] = biological target: T1, D(3) dopamine receptor; assay: Displacement of [3H]7-OH-DPAT from human dopamine D3 receptor expressed in CHO cells after 60 mins; type: cell-based
[11] = biological target: T2, D(2) dopamine receptor; assay: Displacement of [3H]7-OH-DPAT from human dopamine D2long receptor expressed in CHO cells after 60 mins; type: cell-based
How it was run: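 CHO membranes stably expressing D2long (200 μg protein/well) incubated with 1.0 nM [3H]7-OH-DPAT for 60 min at 37 °C. […] Ki from Cheng-Prusoff; 3-8 experiments in triplicate.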

[12] = biological target: D(3) dopamine receptor (Homo sapiens, UniProt P35462, D110E); assay: Displacement of [3H]spiperone from human dopamine D3 receptor D3.32E mutant expressed in HEK293 cells after 60 mins; type: cell-based; how it was run: as §1
Sequence of D(3) dopamine receptor (Homo sapiens, UniProt P35462, D110E) (P35462 as listed by the source D110E): as the sequence (P35462 as listed by the source V87F) above, with F87V, D110E counted along it

[13] = biological target: T1, D(3) dopamine receptor; assay: Displacement of [3H]spiperone from human dopamine D3 receptor S5.42A mutant expressed in HEK293 cells after 60 mins; type: cell-based; how it was run: as §1
[14] = biological target: D(3) dopamine receptor (Homo sapiens, UniProt P35462, S196A); assay: Displacement of [3H]spiperone from human dopamine D3 receptor S5.46A mutant expressed in HEK293 cells after 60 mins; type: cell-based; how it was run: as §1
Sequence of D(3) dopamine receptor (Homo sapiens, UniProt P35462, S196A) (P35462 as listed by the source S196A): as the sequence (P35462 as listed by the source V87F) above, with F87V, S196A counted along it

[15] = biological target: T1, D(3) dopamine receptor; assay: Displacement of [3H]spiperone from human dopamine D3 receptor H6.55A mutant expressed in HEK293 cells after 60 mins
[16] = biological target: T2, D(2) dopamine receptor; assay: Antagonist activity at human dopamine D2long receptor expressed in CHO cells assessed as inhibition of forskolin-induced cAMP accumulation by bioluminescence assay; type: functional, cell-based
How it was run: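 CHO cells stably expressing D2long, seeded at 5000 cells/well 24 h before assay and washed with PBS. Compounds added with 20 μM forskolin in serum-free medium containing 500 μM IBMX and 100 μM Ro 20-1724, pH 7.4, for 15 min at 25 °C. cAMP read by cAMP-Glo luminescence (PKA kinase reaction, then Kinase-Glo).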

[17] = biological target: T2, D(2) dopamine receptor; assay: Agonist activity at human dopamine D2long receptor expressed in HEK293 cells co-expressing Galphao1 assessed as incorporation of [35S]GTPgammaS into Galphao1 after 30 mins by scintillation counting; type: functional, cell-based
How it was run: (§3)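 Membranes from HEK293 cells transiently co-transfected with D2long and PTX-insensitive Gαo (receptor 1500 ± 50 fmol/mg), harvested 48 h post-transfection. Buffer: 20 mM Hepes, 10 mM MgCl2, 100 mM NaCl, 70 mg/L saponin, pH 7.4. Membranes (30-50 μg/mL protein), compound and 10 μM GDP preincubated 30 min at 37 °C, then 0.10 nM [35S]GTPγS added for 30 min at 37 °C. Reaction stopped by filtration and bound counts read.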

[18] = biological target: T2, D(2) dopamine receptor; assay: Agonist activity at human dopamine D2long receptor expressed in CHO cells assessed as induction of [3H]thymidine incorporation after 2 hrs
[19] = biological target: T1, D(3) dopamine receptor; assay: Agonist activity at human dopamine D3 receptor expressed in CHO cells assessed as induction of [3H]thymidine incorporation after 2 hrs; type: functional, cell-based
How it was run: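 CHO dhfr- cells stably expressing D3 receptor labeled with 0.02 μCi [3H]thymidine per well (specific activity […]) for 2 h after stimulation with compound. […] Operational model used to estimate τ.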

[20] = biological target: T2, D(2) dopamine receptor; assay: Agonist activity at human dopamine D2long receptor expressed in CHO cells assessed as increase of forskolin-induced cAMP accumulation by bioluminescence assay
[21] = biological target: T2, D(2) dopamine receptor; assay: Agonist activity at human dopamine D2long receptor expressed in HEK293 cells co-expressing Galphai2 assessed as incorporation of [35S]GTPgammaS into Galphai2 after 30 mins by scintillation counting; type: functional, cell-based
How it was run: as §3, with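 “PTX-insensitive Gαi2” for “PTX-insensitive Gαo”, “(receptor 4900” for “(receptor 1500”, “± 440” for “± 50”, “at 30” for “at 37”, “for 75” for “for 30”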

[22] = biological target: T1, D(3) dopamine receptor; assay: Agonist activity at human dopamine D3 receptor expressed in HEK293 cells co-expressing Galphao1 assessed as incorporation of [35S]GTPgammaS into Galphao1 after 30 mins by scintillation counting; type: functional, cell-based
How it was run: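 Membranes from HEK293 cells transiently transfected with D3 plus PTX-insensitive Gαo; expression 1100 fmol/mg. Buffer: 20 mM Hepes, 10 mM MgCl2, 100 mM NaCl, 70 mg/L saponin, pH 7.4. Membranes at 30-50 μg/mL, with compound and 10 μM GDP, preincubated 30 min at 37 °C. Then 0.10 nM [35S]GTPγS added for 30 min at 37 °C. Filtration, scintillation counting.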

T1 sequence (P35462 whole entry): as the sequence (P35462 as listed by the source V87F) above, with S9G, F87V counted along it

| SMILES | Ki [1] | Ratio Ki [2] | Ki [3] | Ki [4] | Ki [5] | Ki [6] | Ki [7] | Ki [8] | Ki [9] | Ki [10] | Ki [11] | Ki [12] | Ki [13] | Ki [14] | Ki [15] | further results |
| --- | --- | --- | --- | --- | --- | --- | --- | --- | --- | --- | --- | --- | --- | --- | --- | --- |
| CCCN(CCCCNC(C)=O)C1Cc2ccccc2C1 | 410 nM | 0.8 | 330 nM |  |  |  |  |  |  |  |  |  |  |  |  |  |
| CCCN(CCCCNC(=O)c1ccc(-c2ccccc2)cc1)C1CCn2nccc2C1 (racemic) |  |  |  | 77 nM | 150 nM | 0.71 nM | 520 nM | 6800 nM | 59 nM |  |  |  |  |  |  |  |
| CCCN(CCCCNC(=O)c1ccc(-c2ccccc2)cc1)C1Cc2cccn3ncc(c23)C1 (centres undefined) |  |  |  | 240 nM | 270 nM | 0.55 nM | 86 nM | 1800 nM | 230 nM |  |  |  |  |  |  |  |
| CCCN(CCC)[C@@H]1CCn2nccc2C1 |  |  |  | 53000 nM | 55000 nM | 2100 nM | 2900 nM | 68000 nM | 17000 nM | 4300 nM | 57000 nM |  |  |  |  |  |
| CCCCC(=O)NCCCCN(CCC)C1Cc2ccccc2C1 | 44 nM | 17 | 760 nM |  |  |  |  |  |  |  |  |  |  |  |  |  |
| CCCN(CCC)C1Cc2ccccc2C1 | 230 nM | 1.5 | 350 nM |  |  |  |  |  |  |  |  |  |  |  |  |  |
| CCCN(CCC)[C@H]1CCn2nccc2C1 | 150 nM | 2.8 | 420 nM | 270 nM | 410 nM | 31 nM | 5100 nM | 53000 nM | 380 nM | 14 nM | 4.6 nM | 8100 nM | 840 nM | 45 nM | 420 nM |  |
| COc1ccccc1N1CCN(CCCCNC(=O)c2ccc(-c3ccccc3)cc2)CC1 | 0.9 nM |  | 180 nM |  |  | 0.22 nM | 5.6 nM | 570 nM | 27 nM |  |  | 790 nM | 2.8 nM | 0.16 nM | 0.58 nM | inhibition [16]: Active |
| CCCN(CCCCNC(=O)c1ccc(-c2ccccc2)cc1)C1CCn2ncc(C=O)c2C1 (centres undefined) |  |  |  | 4700 nM | 8400 nM | 39 nM | 3800 nM | 23000 nM | 6300 nM |  |  |  |  |  |  |  |
| CCCN(CCCCNC(=O)c1ccc(-c2ccccc2)cc1)[C@H]1CCn2nccc2C1 | 0.076 nM | 2200 | 170 nM |  | 5.3 nM | 0.19 nM |  |  |  | 0.027 nM | 1 nM | 850 nM | 2.3 nM | 0.058 nM | 0.98 nM | EC50 [17]: 26 nM; EC50 [18]: 0.51 nM; EC50 [19]: 0.0028 nM; EC50 [20]: 110 nM; EC50 [21]: 370 nM; EC50 [22]: 0.056 nM |
| CCCN(CCCCNC(=O)c1ccc(-c2ccccc2)cc1)C1CCn2ncc(Cl)c2C1 (centres undefined) |  |  |  | 43 nM | 100 nM | 0.59 nM | 260 nM | 3600 nM | 190 nM |  |  |  |  |  |  |  |
| CCCN(CCCCNC(=O)c1ccccc1)C1Cc2ccccc2C1 | 2.7 nM | 93 | 250 nM |  |  |  |  |  |  |  |  |  |  |  |  |  |
| CCCN(CCCCNC(=O)c1ccc(-c2ccccc2)cc1)[C@@H]1CCn2nccc2C1 | 19 nM | 190 | 3700 nM |  | 300 nM | 15 nM |  |  |  | 6.3 nM | 49 nM | 1400 nM | 240 nM | 15 nM | 43 nM | EC50 [22]: 51 nM |
